Test results as given in ChEMBL document CHEMBL4680189, “Immunosuppressive properties of amino acid and peptide derivatives of mycophenolic acid” (Eur J Med Chem, 2020).
Calls of active or inactive are those of the source. The calls are words filed in the database; no cut-off is given here. Where a SMILES comes first, the peptide text is derived from it. [ ]: non-standard residue; d: D form. The star is where a group is joined. Mycophenolyl = COc1c(C)c2c(c(O)c1C/C=C(\C)CCC(=O)*)C(=O)OC2; Arg(NO2) = N=C(NCCC[C@H](N)C(=O)O)N[N+](=O)[O-]; βAla = NCCC(=O)O

Legend:
[1] = Selectivity index, ratio of IC50 for cytotoxicity against human PBMC by MTT assay to EC50 for antiproliferative activity against human PBMC by VPD450 staining based flow cytometry
Outline: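 Ratio of the MTT cytotoxicity IC50 (72 h, stimulated PBMC) to the VPD450 antiproliferative EC50 (72 h, stimulated PBMC), both from fitted concentration-response curves.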

[2] = Immunosuppression-mediated cytotoxicity against anti-CD3/anti-CD28-stimulated human PBMC cells assessed as reduction in cell viability incubated for 72 hrs by MTT assay; format: cell-based
Outline: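 PBMC from buffy coats of healthy donors, isolated on a Ficoll gradient with erythrocyte lysis. Plated at 50×10^3 cells/well with anti-CD3/anti-CD28, serial compound dilutions, in triplicate. Incubated 72 h, 37 °C, 5% CO2. MTT added for 3 h, formazan dissolved in acidified isopropanol (0.4 N HCl), A570 read. Three donors averaged; IC50 from curve fit.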

[3] = Immunosuppression-mediated antiproliferative activity against anti-CD3/anti-CD28-stimulated human PBMC cells assessed as inhibition of cell growth incubated for 72 hrs by VPD450 staining based flow cytometry; format: functional
Outline: (§1)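 Cells stained with VPD450 (2 μL of 1 mM dye per 10-30×10^6 cells in 1 mL PBS, 15 min, 37 °C), washed. PBMC: 50×10^3 cells/well with anti-CD3/anti-CD28, serial compound dilutions, 72 h. Jurkat: 50×10^3 cells/well, 48 h. 37 °C, 5% CO2, triplicate. Dye dilution by flow cytometry; EC50 from curve fit.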

Jurkat [4] = assay: Immunosuppression-mediated cytotoxicity against human Jurkat T cells assessed as reduction in cell viability at 1 mg/ml incubated for 48 hrs by MTT assay relative to control; format: cell-based
Outline: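 Jurkat cells (RPMI-1640, 10% FBS) plated at 50×10^3 cells/well and exposed to 1 mg/mL compound (1 mg in 20 μL DMSO, made up to 1 mL with medium). 48 h at 37 °C, 5% CO2, in triplicate. MTT (5 mg/mL stock) for 3 h, acidified isopropanol, A570. Viability calculated at that concentration.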

PBMC = assay: Immunosuppression-mediated antiproliferative activity against anti-CD3/anti-CD28-stimulated human PBMC cells assessed as inhibition of cell growth incubated for 72 hrs in presence of GMP by VPD450 staining based flow cytometry; format: functional
Outline: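 VPD450-stained PBMC, 50×10^3 cells/well, anti-CD3/anti-CD28 stimulation, serial compound dilutions plus GMP at 50 μM in the well. Incubated 72 h at 37 °C, 5% CO2, in triplicate. Proliferation read by flow cytometry as dye dilution and expressed relative to controls.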

Jurkat [5] = assay: Immunosuppression-mediated antiproliferative activity against human Jurkat T cells assessed as inhibition of cell growth incubated for 48 hrs by VPD450 staining based flow cytometry; format: functional; outline: as §1
[6] = Selectivity index, ratio of IC50 for cytotoxicity against human Jurkat T cells by MTT assay to EC50 for antiproliferative activity against human Jurkat T cells by VPD450 staining based flow cytometry
Outline: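 Jurkat IC50 from the 48 h MTT assay (50×10^3 cells/well, triplicate) divided by Jurkat EC50. […] Cells treated 48 h with serial dilutions, then dye dilution read by flow cytometry and fitted.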

Jurkat [7] = assay: Immunosuppression-mediated cytotoxicity against human Jurkat T cells assessed as reduction in cell viability incubated for 48 hrs by MTT assay; format: cell-based
Outline: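 Jurkat cells in RPMI-1640 with 10% FBS and P/S, 50×10^3 cells/well, exposed in triplicate to serial dilutions from 1 mg/mL (DMSO/medium) for 48 h at 37 °C, 5% CO2. MTT (5 mg/ml) then added for 3 h. Formazan dissolved in 0.4 N HCl–isopropanol, absorbance read at 570 nm. IC50 from curve fitting; viability at 1 mg/mL used where IC50 could not be reached.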

Jurkat [8] = assay: Immunosuppression-mediated antiproliferative activity against human Jurkat T cells assessed as inhibition of cell growth at 1 mg/ml incubated for 48 hrs by VPD450 staining based flow cytometry relative to control; format: functional; set-up: scale not given: the % may be the effect or the level left
Outline: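 Jurkat cells stained with VPD450 (2 μL of 1 mM dye per 10-30×10^6 cells, 15 min, 37 °C) and plated at 50×10^3 cells/well. Compound added at the top concentration, 1 mg/mL (1 mg dissolved in 20 μL DMSO, made up to 1 mL with medium). 48 h at 37 °C, 5% CO2, in triplicate. Read by flow cytometry; […].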

SMILES | Ratio IC50/EC50 [1] | IC50 [2] [µM] | EC50 [3] [µM] | Activity (Jurkat [4]) [%] | Activity (PBMC) | EC50 (Jurkat [5]) [µM] | Ratio IC50/EC50 [6] | IC50 (Jurkat [7]) [µM] | Activity (Jurkat [8]) [%]
COC(=O)[C@@H](NC(=O)[C@H](CCCCNC(=O)[C@@H](N)C(C)C)NC(=O)[C@@H]1CCCN1C(=O)[C@H](CCCNC(=N)N[N+](=O)[O-])NC(=O)CC/C(C)=C/Cc1c(O)c2c(c(C)c1OC)COC2=O)[C@@H](C)O (Mycophenolyl-[Arg(NO2)]PK(Val)T-OMe) | 4.3 | 548 | 129 | 63.35 | inactive | 556 |  |  | 
COc1c(C)c2c(c(O)c1C/C=C(\C)CCC(=O)N[C@@H](CCCNC(=N)N[N+](=O)[O-])C(=O)O)C(=O)OC2 | 2.2 | 283 | 132 | 59.12 | inactive | 1190 |  |  | 
COC(=O)[C@H](CCCNC(=N)N[N+](=O)[O-])NC(=O)[C@@H]1CCCN1C(=O)[C@H](CCCCNC(=O)CN)NC(=O)[C@@H](NC(=O)CC/C(C)=C/Cc1c(O)c2c(c(C)c1OC)COC2=O)[C@@H](C)O (Mycophenolyl-TK(Gly)P[Arg(NO2)]-OMe) | 1.1 | 628 | 590 | 53.4 |  | 1030 |  |  | 
COC(=O)C(NC(=O)CC/C(C)=C/Cc1c(O)c2c(c(C)c1OC)COC2=O)C(=O)OC | 0.3 | 3.5 | 11 |  | inactive | 65 | 1.6 | 101 | 
COC(=O)[C@@H](NC(=O)[C@H](CCCCNC(=O)CCN)NC(=O)[C@@H]1CCCN1C(=O)[C@H](CCCNC(=N)N[N+](=O)[O-])NC(=O)CC/C(C)=C/Cc1c(O)c2c(c(C)c1OC)COC2=O)[C@@H](C)O (Mycophenolyl-[Arg(NO2)]PK(βAla)T-OMe) | 3.8 | 588 | 154 |  |  |  |  | 786 | 75.89
COC(=O)[C@H](CCCNC(=N)N[N+](=O)[O-])NC(=O)[C@@H]1CCCN1C(=O)[C@H](CCCCNC(=O)[C@@H](N)CC(C)C)NC(=O)[C@@H](NC(=O)CC/C(C)=C/Cc1c(O)c2c(c(C)c1OC)COC2=O)[C@@H](C)O (Mycophenolyl-TK(Leu)P[Arg(NO2)]-OMe) | 1.2 | 687 | 551 | 67.04 |  | 801 |  |  | 
COC(=O)[C@H](CCCNC(=N)N[N+](=O)[O-])NC(=O)CC/C(C)=C/Cc1c(O)c2c(c(C)c1OC)COC2=O | 0.2 | 14 | 77 |  | inactive | 22.3 | 16 | 347 | 
COc1c(C)c2c(c(O)c1C/C=C(\C)CCC(=O)N[C@@H](CC(=O)O)C(=O)O)C(=O)OC2 | 0.2 | 50 | 211 |  | inactive | 396 | 1.4 | 540 | 
COC(=O)[C@@H](NC(=O)[C@H](CCCCNC(=O)CN)NC(=O)[C@@H]1CCCN1C(=O)[C@H](CCCNC(=N)N[N+](=O)[O-])NC(=O)CC/C(C)=C/Cc1c(O)c2c(c(C)c1OC)COC2=O)[C@@H](C)O (Mycophenolyl-[Arg(NO2)]PK(Gly)T-OMe) | 1.5 | 865 | 566 |  |  |  |  | 1100 | 56.72
CC[C@H](C)[C@H](NC(=O)CC/C(C)=C/Cc1c(O)c2c(c(C)c1OC)COC2=O)C(=O)O | 2.3 | 20.9 | 9 |  | inactive | 2.3 | 33 | 73.7 | 
COC(=O)[C@H](NC(=O)CC/C(C)=C/Cc1c(O)c2c(c(C)c1OC)COC2=O)[C@H](C)O | 7.3 | 69 | 9 |  | inactive | 14 | 8.3 | 115 | 
COC(=O)[C@@H](CCCNC(=N)N[N+](=O)[O-])NC(=O)CC/C(C)=C/Cc1c(O)c2c(c(C)c1OC)COC2=O | 0.7 | 71 | 95.6 |  | inactive | 69 | 8.2 | 572 | 
COC(=O)[C@@H](NC(=O)[C@H](CCCCNC(=O)[C@H](C)N)NC(=O)[C@@H]1CCCN1C(=O)[C@H](CCCNC(=N)N[N+](=O)[O-])NC(=O)CC/C(C)=C/Cc1c(O)c2c(c(C)c1OC)COC2=O)[C@@H](C)O (Mycophenolyl-[Arg(NO2)]PK(Ala)T-OMe) | 4.5 | 750 | 168 | 53.9 | inactive | 839 |  |  | 
COc1c(C)c2c(c(O)c1C/C=C(\C)CCC(=O)N[C@H](C(=O)O)[C@@H](C)O)C(=O)OC2 | 0.7 | 82 | 119 |  | inactive | 83 | 0.5 | 43 | 
CC[C@H](C)[C@H](N)C(=O)NCCCC[C@H](NC(=O)[C@@H](NC(=O)CC/C(C)=C/Cc1c(O)c2c(c(C)c1OC)COC2=O)[C@@H](C)O)C(=O)N1CCC[C@H]1C(=O)N[C@@H](CCCNC(=N)N[N+](=O)[O-])C(=O)OC (Mycophenolyl-TK(Ile)P[Arg(NO2)]-OMe) | 1.3 | 461 | 357 |  |  | 924 | 0.9 | 809 | 
COC(=O)[C@@H](NC(=O)[C@H](CCCCNC(=O)[C@@H](N)CC(C)C)NC(=O)[C@@H]1CCCN1C(=O)[C@H](CCCNC(=N)N[N+](=O)[O-])NC(=O)CC/C(C)=C/Cc1c(O)c2c(c(C)c1OC)COC2=O)[C@@H](C)O (Mycophenolyl-[Arg(NO2)]PK(Leu)T-OMe) | 3.2 | 519 | 161 | 61.34 |  |  |  |  | 63.04
COC(=O)C[C@H](NC(=O)CC/C(C)=C/Cc1c(O)c2c(c(C)c1OC)COC2=O)C(=O)OC | 2.2 | 18 | 8 |  | inactive | 16.7 | 1.2 | 20 | 
COC(=O)[C@H](CCCNC(=N)N[N+](=O)[O-])NC(=O)[C@@H]1CCCN1C(=O)[C@H](CCCCNC(=O)CCN)NC(=O)[C@@H](NC(=O)CC/C(C)=C/Cc1c(O)c2c(c(C)c1OC)COC2=O)[C@@H](C)O (Mycophenolyl-TK(βAla)P[Arg(NO2)]-OMe) | 2.5 | 526 | 211 |  | inactive | 941 | 1.1 | 1020 | 
COc1c(C)c2c(c(O)c1C/C=C(\C)CCC(=O)N[C@@H](C(=O)O)[C@H](C)O)C(=O)OC2 | 1 | 118 | 122 |  | inactive | 21.4 | 11 | 229 | 
COc1c(C)c2c(c(O)c1C/C=C(\C)CCC(=O)O)C(=O)OC2 [MYCOPHENOLIC ACID] | 4.6 | 0.14 | 0.0301 |  |  | 0.3 | 228 | 60.6 | 
COc1c(C)c2c(c(O)c1C/C=C(\C)CCC(=O)N[C@H](CCCNC(=N)N[N+](=O)[O-])C(=O)O)C(=O)OC2 | 0.7 | 422 | 588 | 75.14 | inactive | 1040 |  |  | 
